Bioassay records (PubChem BioAssay)
PPC-1+TRAIL kill: compounds killing PPC-1 cancer cells with TRAIL present, primary screen, TRAIL potentiator project, ATPLite luminescence, uHTS | PPC-1 cells + TRAIL, ATPLite viability luminescence | cell killing (% activity), % at 4 µM or 5 µM | hit rate 0.41% among 220,000 | AID 1443, 2008;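 active = cell killing above 50% in the first pass at 4 µM, then a duplicate retest at 5 µM averaging 50% or more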
HSP90 refold inh: HSP90 inhibitors, primary screen, cell lysate, luminescence; inhibition, % at 5.6 µM; Heat shock protein HSP 90 (rabbit reticulocyte lysate; luciferase refolding); hit rate 0.91% among 290,000; Rabbit reticulocyte lysate, luciferase refolding luminescence, 3 h;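 active = inhibition above the screen-wide mean plus 3 SD, computed separately per campaign, cut at about 16% in these data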;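 also: inhibitors lower the luminescence because luciferase stays unfolded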
FLuc inh counter: firefly luciferase enzyme inhibitors, primary screen, artefact control for luciferase-based inhibitor screens, biochemical, luminescence, ATPLite. AID 1006, 2008. 10 min. hit rate 1.5% among 200,000. inhibition, % at 10 µM. Luciferin 4-monooxygenase (Photinus pyralis), P08659;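 active = inhibition above about 50% when tested at 10 µM, limit read from the data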
Target sequence (P08659 whole entry, looked up): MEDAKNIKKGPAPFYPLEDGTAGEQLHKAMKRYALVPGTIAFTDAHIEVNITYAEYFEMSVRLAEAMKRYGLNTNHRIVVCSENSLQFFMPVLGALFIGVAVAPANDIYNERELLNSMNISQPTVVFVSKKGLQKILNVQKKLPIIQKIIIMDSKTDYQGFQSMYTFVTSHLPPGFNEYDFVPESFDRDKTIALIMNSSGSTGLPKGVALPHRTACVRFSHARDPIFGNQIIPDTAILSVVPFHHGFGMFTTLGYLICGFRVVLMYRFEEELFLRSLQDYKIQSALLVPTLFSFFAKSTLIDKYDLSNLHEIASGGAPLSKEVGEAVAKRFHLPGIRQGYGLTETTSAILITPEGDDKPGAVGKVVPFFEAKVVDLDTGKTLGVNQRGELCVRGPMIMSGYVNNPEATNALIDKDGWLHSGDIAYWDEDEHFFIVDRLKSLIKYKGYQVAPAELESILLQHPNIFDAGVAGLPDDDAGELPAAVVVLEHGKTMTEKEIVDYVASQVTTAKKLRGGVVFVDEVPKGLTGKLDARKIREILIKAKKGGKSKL
FLuc act counter: FLuc activators, initial screening, artefact control for FLuc-dependent activation tests, biochemical, ATPlite luminescence; AID 1027, 2008; activation factor at 10 µM; ATPlite luciferase biochemical, 10 min; 0 = ATP-free wells, 1 = DMSO control; 200,000 tested, under 10 active;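 active = luciferase activation factor, scaled between plate controls, of at least 2 with compound at 10 µM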
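assay system = Luciferase/luciferin detection reagent, cell-free biochemical luciferase assay | also added = ATP substrate | times = 10 min post-reagent at room temperature | measured by = luminescence from luciferase reaction | measure = luciferase activation, seen as luminescence increase over controls | benchmarks = low control with PBS replacing ATP, high control enzyme plus ATP without compound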
TRAIL sens C8: viability loss with TRAIL in NB7+C8 cells, primary screen, TRAIL sensitizer project, cell-based, ATPlite luminescence | inhibition (viability loss, TRAIL sensitization), % at 10 µM | hit rate 1% among 360,000;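 active = compounds causing at least 50% loss of cell viability in the single-dose screen, relative to plate controls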
Numbers stand for hits. Sampled rows, rich in hits. Any-hit rate of the full collection: about 2%.

What do the screens show for `c1nc(SSc2ncnc3nc[nH]c23)c2[nH]cnc2n1`?
TRAIL sens C8: 73.3

How did CC1CC(C)CN(c2ncnc3c2cnn3-c2ccc(Cl)cc2)C1 (stereo not drawn) do in these assays?
HSP90 refold inh: inactive; FLuc inh counter: inactive; FLuc act counter: inactive; TRAIL sens C8: inactive

What do the screens show for `Cc1cc(C(=O)COC(=O)C2=COCCO2)c(C)n1-c1ccccc1`?
TRAIL sens C8: 73

Results for CNc1cncc(-c2cnn(CC(C)C)c2)n1 ?
TRAIL sens C8: inactive

What do the screens show for `Cc1cc(C(=O)Cn2nc(C(=O)O)c3ccccc3c2=O)c(C)n1-c1ccc(F)cc1`?
PPC-1+TRAIL kill: 57.1; HSP90 refold inh: 16.8; FLuc inh counter: 75.6; FLuc act counter: inactive; TRAIL sens C8: inactive

Results for O=C(NCc1ccccn1)C1CCN(C2CCN(Cc3cccc(F)c3)CC2)CC1 ?
TRAIL sens C8: inactive

Results for CCCN(C(=O)CSc1n[nH]c(-c2ccc(OC)cc2)n1)c1c(N)n(Cc2ccccc2)c(=O)[nH]c1=O ?
TRAIL sens C8: inactive

Results for Cc1ccccc1C(=O)Nc1nnc(SCC(=O)NC2CC2)s1 ?
HSP90 refold inh: inactive; TRAIL sens C8: 53.2

Results for O=C(NCCCc1nc2ccccc2[nH]1)c1cccs1 ?
PPC-1+TRAIL kill: inactive; HSP90 refold inh: inactive; FLuc inh counter: inactive; FLuc act counter: inactive; TRAIL sens C8: inactive

How did COc1ccc(C(=O)Nc2nc3cc4c(cc3s2)OCO4)c(OC)c1 do in these assays?
PPC-1+TRAIL kill: inactive; HSP90 refold inh: inactive; TRAIL sens C8: 51.0

What do the screens show for `CC1=NNC(=O)/C1=C\c1cn(-c2ccccc2)nc1-c1ccccc1`?
PPC-1+TRAIL kill: inactive; HSP90 refold inh: inactive; FLuc inh counter: inactive; FLuc act counter: inactive; TRAIL sens C8: 63

How did Cc1cc(C)cc(N=c2c([N+](=O)[O-])nn(-c3ccc4c(c3)OCCO4)n2O)c1 do in these assays?
PPC-1+TRAIL kill: inactive; HSP90 refold inh: inactive; FLuc inh counter: inactive; FLuc act counter: inactive; TRAIL sens C8: inactive

How did O=C(Oc1c(CN2CCOCC2)cc(Cl)c2cccnc12)c1cccs1 do in these assays?
PPC-1+TRAIL kill: inactive; HSP90 refold inh: inactive; FLuc inh counter: inactive; FLuc act counter: inactive; TRAIL sens C8: 52

What do the screens show for `O=C(O)C1CCCCC1C(=O)NCc1ccc(Cl)c(Cl)c1` (stereo not drawn)?
PPC-1+TRAIL kill: inactive; HSP90 refold inh: inactive; FLuc inh counter: inactive; FLuc act counter: inactive; TRAIL sens C8: inactive

How did CC(C)(C)OC(=O)N/N=C\c1ccc[nH]1 do in these assays?
PPC-1+TRAIL kill: inactive; HSP90 refold inh: inactive; FLuc inh counter: 62.3; FLuc act counter: inactive; TRAIL sens C8: inactive

What do the screens show for `CCN1CCN(CC(=O)N2N=C(c3cccs3)CC2c2ccc(OC)c(OC)c2)C(=O)C1=O` (stereo not drawn)?
PPC-1+TRAIL kill: inactive; HSP90 refold inh: inactive; FLuc inh counter: inactive; FLuc act counter: inactive; TRAIL sens C8: inactive

How did COc1ccc(Cl)cc1-c1nc(-c2ccc(NC(=O)c3ccncc3)cc2)no1 do in these assays?
HSP90 refold inh: inactive; TRAIL sens C8: inactive

Results for Cc1onc(C(=O)N2CCC(Cc3ccccc3)CC2)c1[N+](=O)[O-] ?
HSP90 refold inh: inactive; TRAIL sens C8: 92

What do the screens show for `Cc1ccc(C(=O)O)cc1NC(=S)NC(=O)c1ccc(-c2ccccc2)cc1`?
PPC-1+TRAIL kill: inactive; HSP90 refold inh: inactive; FLuc inh counter: 86.2; FLuc act counter: inactive; TRAIL sens C8: inactive

How did Cc1cc(C)cc(Cn2ncc(Cl)c(Cl)c2=O)c1 do in these assays?
PPC-1+TRAIL kill: inactive; HSP90 refold inh: inactive; FLuc inh counter: inactive; FLuc act counter: inactive

Results for O=C(Nc1ccccc1)c1ccc2ccccc2n1 ?
PPC-1+TRAIL kill: inactive; HSP90 refold inh: inactive; FLuc inh counter: 52; FLuc act counter: inactive; TRAIL sens C8: inactive

What do the screens show for `O=C(NCc1ccccc1)c1nc(S(=O)(=O)Cc2ccccc2)ncc1Cl`?
HSP90 refold inh: inactive; TRAIL sens C8: inactive

What do the screens show for `C/C(=N\NC(=O)c1ccc(O)cc1)c1cccc(NC(=O)c2ccccc2C)c1`?
HSP90 refold inh: inactive; TRAIL sens C8: 63

Results for COc1ccc2nc(/N=C\N(C)C)sc2c1 ?
PPC-1+TRAIL kill: inactive; HSP90 refold inh: inactive; FLuc inh counter: inactive; FLuc act counter: inactive; TRAIL sens C8: inactive

How did NC(=O)NCCN1CCN(c2ncc(C(F)(F)F)cc2Cl)CC1 do in these assays?
PPC-1+TRAIL kill: inactive; HSP90 refold inh: inactive; FLuc inh counter: inactive; FLuc act counter: inactive; TRAIL sens C8: inactive

What do the screens show for `Cc1ccc(-c2cc(C(=O)NCc3ccccn3)c3ccccc3n2)cc1C`?
PPC-1+TRAIL kill: inactive; HSP90 refold inh: inactive; FLuc inh counter: 52; FLuc act counter: inactive; TRAIL sens C8: inactive

What do the screens show for `Oc1ccc(-c2nnc(SCC3CCCCC3)o2)cc1`?
PPC-1+TRAIL kill: inactive; HSP90 refold inh: inactive; FLuc inh counter: inactive; FLuc act counter: inactive; TRAIL sens C8: 72

How did N#CC1(NC(=O)Cn2ncc(Cl)c(Cl)c2=O)CCCCC1 do in these assays?
TRAIL sens C8: 93

How did O=C(COC(=O)CC1CCCCC1)Nc1c(Cl)cccc1Cl do in these assays?
TRAIL sens C8: inactive

Results for Cc1cc(/C=N/NC(=O)C(O)(c2ccccc2)c2ccccc2)c(C)n1-c1ccccc1 ?
PPC-1+TRAIL kill: inactive; HSP90 refold inh: inactive; FLuc inh counter: inactive; FLuc act counter: inactive; TRAIL sens C8: inactive

Results for Cc1cccc(Cn2nnc3c2C(=O)c2ccccc2C3=O)c1 ?
PPC-1+TRAIL kill: inactive; HSP90 refold inh: inactive; FLuc inh counter: inactive; FLuc act counter: inactive; TRAIL sens C8: 51

Results for COc1ccc(NC(=O)c2cccc3c2C(=O)c2ccc(-c4ccc(F)cc4OCc4ccccc4)cc2S3(=O)=O)cc1 ?
TRAIL sens C8: 59

How did COc1ccccc1-c1noc2c1C(=O)N(Cc1cn(-c3ccccc3)nn1)CC2 do in these assays?
TRAIL sens C8: inactive

How did CC(C)Oc1ccc(Cc2cnc(=S)[nH]c2N)cc1 do in these assays?
PPC-1+TRAIL kill: inactive; HSP90 refold inh: inactive; FLuc inh counter: inactive; FLuc act counter: inactive; TRAIL sens C8: inactive

What do the screens show for `CC(C)(C)c1ccc(C(=O)N/N=C/c2ccccn2)cc1`?
HSP90 refold inh: inactive; TRAIL sens C8: inactive

Results for Cc1ccc(-c2cc(C(=O)Nc3cc(C)on3)c3ccccc3n2)cc1 ?
PPC-1+TRAIL kill: inactive; HSP90 refold inh: inactive; FLuc inh counter: inactive; FLuc act counter: inactive; TRAIL sens C8: inactive
